Experimental data reported in ChEMBL document CHEMBL1126310, “Affinity probes for the avermectin binding proteins” (J Med Chem, 1992).
pIC50: −log10 of the molar value. In brackets after ≈: the same amount, converted by molar mass.

Legend:
Assay type in all cases: functional
Artemia salina = experiment: Compound was evaluated for the biological activity by (Artemia salina) brine shrimp immobilization assay
Procedure, shortened: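 Compounds dissolved at 1 mg/mL in acetonitrile, tested in duplicate as 2-fold serial dilutions in acetonitrile across a row. Brine shrimp added in 0.20 mL brine per well. Immobilization scored by microscope after 6 h at room temperature; IC100 reported.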

Caenorhabditis elegans [1] = experiment: Compound was evaluated for the biological activity by Caenorhabditis elegans motility assay.
Procedure, shortened: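 About 100 worms per tube, rinsed and resuspended in Krebs bicarbonate buffer pH 7.4. Compounds in DMSO, final 1% DMSO in 500 μL. After 16 h at 22 °C, motility scored by microscope; percentage of immotile worms determined at several concentrations per compound.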

Caenorhabditis elegans [2] = experiment: Compound was evaluated for the binding affinity for Caenorhabditis elegans avermectin using Caenorhabditis elegans membrane homogenates using [3H]IVM as radioligand
Procedure, shortened: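 C. elegans worms washed with 50 mM HEPES pH 7.4, homogenized; 1000g supernatant spun at 28 000g, pellet resuspended to about 12.5 μg protein/mL. Membranes (1.0 mL) incubated with [3H]-IVM (22,23-ditritioivermectin) at 22 °C for 45 min with and without analogs. Filtration over GF/B filters, rinse with cold HEPES containing 0.25% Triton X-100, scintillation counting; IC50 reported.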

pIC50 (Caenorhabditis elegans [2]) | Compound | IC100 (Artemia salina) [ng/mL] | EC50 (Caenorhabditis elegans [1]; read-out: ED50 (the source's name)) [µg/mL] | pIC50 (Caenorhabditis elegans [2]; Caenorhabditis elegans, 45 min) | ED50 (Caenorhabditis elegans [1]) [µg/mL]
– | CCC(C)[C@H]1O[C@]2(CC[C@@H]1C)C[C@@H]1C[C@@H](C/C=C(\C)C(OCOCCN3CC3)[C@@H](C)/C=C/C=C3\COC4[C@H](O)C(C)=C[C@@H](C(=O)O1)[C@]34O)O2 (stereo partly specified) | 3470 | 0.048 (≈ 0.07 µM) | 8.30 | –
10.00 | IVERMECTIN [listing 1 of 2 here] | – | – | – | –
– | IVERMECTIN [listing 2 of 2 here] | 430 | – | – | 0.007
